Experimental data taken from ChEMBL document CHEMBL1275486, “Kinetic characterization of VIM-7, a divergent member of the VIM metallo-beta-lactamase family” (Antimicrob Agents Chemother, 2008).

What was measured:
[1] = test system: CO[C@@]1(NC(=O)C(C(=O)O)c2ccc(O)cc2)C(=O)N2C(C(=O)O)=C(CSc3nnnn3C)CO[C@@H]21; experiment: (§1) Ratio of Kcat to Km for Pseudomonas aeruginosa beta-lactamase VIM-2 by spectrophotometry; details: 81-11963
How it was run: (§2)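 Recombinant enzyme was expressed in E. coli BL21(DE3) from pET-26b and purified from the periplasm to >99%, with concentration taken from A280. Hydrolysis was followed spectrophotometrically at 25°C in 50 mM sodium cacodylate pH 7.0 with 100 μM ZnCl2 and 0.1 mg/ml BSA. Km and kcat came from initial velocity versus substrate concentration. Some Km values were taken as competitive Ki against nitrocefin reporter.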

[2] = test system: CCN1CCN(C(=O)N[C@@H](C(=O)N[C@@H]2C(=O)N3[C@@H]2SC(C)(C)[C@@H]3C(=O)O)c2ccccc2)C(=O)C1=O; experiment: as §1; details: 81-11963; how it was run: as §2
[3] = test system: CC(=O)OCC1=C(C(=O)O)N2C(=O)[C@@H](NC(=O)Cc3cccs3)[C@H]2SC1; experiment: as §1; details: 81-11963; how it was run: as §2
[4] = test system: CC1(C)[C@H](C(=O)O)N2C(=O)C[C@H]2S1(=O)=O; experiment: as §1; details: 81-11963; how it was run: as §2
[5] = test system: C[C@]1(Cn2ccnn2)[C@H](C(=O)O)N2C(=O)C[C@H]2S1(=O)=O; experiment: as §1; details: 81-11963; how it was run: as §2
[6] = test system: C[C@@H](O)[C@H]1C(=O)N2C(C(=O)O)=C(S[C@@H]3CN[C@H](C(=O)Nc4cccc(C(=O)O)c4)C3)[C@H](C)[C@H]12; experiment: as §1; details: 81-11963; how it was run: as §2
[7] = test system: CC(C)(O/N=C(\C(=O)N[C@@H]1C(=O)N2C(C(=O)[O-])=C(C[n+]3ccccc3)CS[C@H]12)c1csc(N)n1)C(=O)O; experiment: as §1; details: 81-11963; how it was run: as §2
[8] = test system: Cc1onc(-c2ccccc2Cl)c1C(=O)N[C@@H]1C(=O)N2[C@@H]1SC(C)(C)[C@@H]2C(=O)O; experiment: as §1; details: 81-11963; how it was run: as §2
[9] = test system: CO/N=C(\C(=O)N[C@@H]1C(=O)N2C(C(=O)O)=C(COC(C)=O)CS[C@H]12)c1csc(N)n1; experiment: as §1; details: 81-11963; how it was run: as §2
[10] = test system: CC1(C)S[C@@H]2[C@H](NC(=O)C(C(=O)O)c3ccccc3)C(=O)N2[C@H]1C(=O)O; experiment: as §1; details: 81-11963; how it was run: as §2
[11] = test system: CC1(C)S[C@@H]2[C@H](NC(=O)[C@H](NC(=O)N3CCNC3=O)c3ccccc3)C(=O)N2[C@H]1C(=O)O; experiment: as §1; details: 81-11963; how it was run: as §2
[12] = test system: CC1(C)S[C@@H]2[C@H](NC(=O)Cc3ccccc3)C(=O)N2[C@H]1C(=O)O; experiment: as §1; details: 81-11963; how it was run: as §2
[13] = test system: CC1(C)S[C@@H]2[C@H](NC(=O)[C@H](N)c3ccccc3)C(=O)N2[C@H]1C(=O)O; experiment: as §1; details: 81-11963; how it was run: as §2
[14] = test system: O=C(Cc1cccs1)N[C@@H]1C(=O)N2C(C(=O)O)=C(/C=C/c3ccc([N+](=O)[O-])cc3[N+](=O)[O-])CS[C@H]12; experiment: as §1; details: 81-11963; how it was run: as §2
[15] = test system: CO[C@@]1(NC(=O)Cc2cccs2)C(=O)N2C(C(=O)O)=C(COC(N)=O)CS[C@@H]21; experiment: as §1; details: 81-11963; how it was run: as §2
[16] = test system: CO/N=C(\C(=O)N[C@@H]1C(=O)N2C(C(=O)O)=C(COC(N)=O)CS[C@H]12)c1ccco1; experiment: as §1; details: 81-11963; how it was run: as §2
[17] = test system: O=C(O)[C@H]1/C(=C/CO)O[C@@H]2CC(=O)N21; experiment: as §1; details: 81-11963; how it was run: as §2
[18] = test system: O=C(Cc1cccs1)N[C@@H]1C(=O)N2C(C(=O)[O-])=C(C[n+]3ccccc3)CS[C@H]12; experiment: as §1; details: 81-11963; how it was run: as §2
[19] = test system: CO/N=C(\C(=O)N[C@@H]1C(=O)N2C(C(=O)[O-])=C(C[N+]3(C)CCCC3)CS[C@H]12)c1csc(N)n1; experiment: as §1; details: 81-11963; how it was run: as §2
[20] = test system: C[C@@H](O)[C@H]1C(=O)N2C(C(=O)O)=C(S[C@@H]3CN[C@H](C(=O)N(C)C)C3)[C@H](C)[C@H]12; experiment: as §1; details: 81-11963; how it was run: as §2
[21] = test system: CO[C@@]1(NC(=O)C(C(=O)O)c2ccc(O)cc2)C(=O)N2C(C(=O)O)=C(CSc3nnnn3C)CO[C@@H]21; experiment: (§3) Activity of Pseudomonas aeruginosa beta-lactamase VIM-2 by spectrophotometry; details: 81-11963; how it was run: as §2
[22] = test system: CCN1CCN(C(=O)N[C@@H](C(=O)N[C@@H]2C(=O)N3[C@@H]2SC(C)(C)[C@@H]3C(=O)O)c2ccccc2)C(=O)C1=O; experiment: as §3; details: 81-11963; how it was run: as §2
[23] = test system: CC(=O)OCC1=C(C(=O)O)N2C(=O)[C@@H](NC(=O)Cc3cccs3)[C@H]2SC1; experiment: as §3; details: 81-11963; how it was run: as §2
[24] = test system: CC1(C)[C@H](C(=O)O)N2C(=O)C[C@H]2S1(=O)=O; experiment: as §3; details: 81-11963; how it was run: as §2
[25] = test system: C[C@H]1[C@H](NC(=O)/C(=N\OC(C)(C)C(=O)O)c2csc(N)n2)C(=O)N1S(=O)(=O)O; experiment: as §3; details: 81-11963; how it was run: as §2
[26] = test system: C[C@]1(Cn2ccnn2)[C@H](C(=O)O)N2C(=O)C[C@H]2S1(=O)=O; experiment: as §3; details: 81-11963; how it was run: as §2
[27] = test system: C[C@@H](O)[C@H]1C(=O)N2C(C(=O)O)=C(S[C@@H]3CN[C@H](C(=O)Nc4cccc(C(=O)O)c4)C3)[C@H](C)[C@H]12; experiment: as §3; details: 81-11963; how it was run: as §2
[28] = test system: CC(C)(O/N=C(\C(=O)N[C@@H]1C(=O)N2C(C(=O)[O-])=C(C[n+]3ccccc3)CS[C@H]12)c1csc(N)n1)C(=O)O; experiment: as §3; details: 81-11963; how it was run: as §2
[29] = test system: Cc1onc(-c2ccccc2Cl)c1C(=O)N[C@@H]1C(=O)N2[C@@H]1SC(C)(C)[C@@H]2C(=O)O; experiment: as §3; details: 81-11963; how it was run: as §2
[30] = test system: CO/N=C(\C(=O)N[C@@H]1C(=O)N2C(C(=O)O)=C(COC(C)=O)CS[C@H]12)c1csc(N)n1; experiment: as §3; details: 81-11963; how it was run: as §2
[31] = test system: CC1(C)S[C@@H]2[C@H](NC(=O)C(C(=O)O)c3ccccc3)C(=O)N2[C@H]1C(=O)O; experiment: as §3; details: 81-11963; how it was run: as §2
[32] = test system: CC1(C)S[C@@H]2[C@H](NC(=O)[C@H](NC(=O)N3CCNC3=O)c3ccccc3)C(=O)N2[C@H]1C(=O)O; experiment: as §3; details: 81-11963; how it was run: as §2
[33] = test system: CC1(C)S[C@@H]2[C@H](NC(=O)Cc3ccccc3)C(=O)N2[C@H]1C(=O)O; experiment: as §3; details: 81-11963; how it was run: as §2
[34] = test system: CC1(C)S[C@@H]2[C@H](NC(=O)[C@H](N)c3ccccc3)C(=O)N2[C@H]1C(=O)O; experiment: as §3; details: 81-11963; how it was run: as §2
[35] = test system: O=C(Cc1cccs1)N[C@@H]1C(=O)N2C(C(=O)O)=C(/C=C/c3ccc([N+](=O)[O-])cc3[N+](=O)[O-])CS[C@H]12; experiment: as §3; details: 81-11963; how it was run: as §2
[36] = test system: CO[C@@]1(NC(=O)Cc2cccs2)C(=O)N2C(C(=O)O)=C(COC(N)=O)CS[C@@H]21; experiment: as §3; details: 81-11963; how it was run: as §2
[37] = test system: CO/N=C(\C(=O)N[C@@H]1C(=O)N2C(C(=O)O)=C(COC(N)=O)CS[C@H]12)c1ccco1; experiment: as §3; details: 81-11963; how it was run: as §2
[38] = test system: O=C(O)[C@H]1/C(=C/CO)O[C@@H]2CC(=O)N21; experiment: as §3; details: 81-11963; how it was run: as §2
[39] = test system: O=C(Cc1cccs1)N[C@@H]1C(=O)N2C(C(=O)[O-])=C(C[n+]3ccccc3)CS[C@H]12; experiment: as §3; details: 81-11963; how it was run: as §2
[40] = test system: CO/N=C(\C(=O)N[C@@H]1C(=O)N2C(C(=O)[O-])=C(C[N+]3(C)CCCC3)CS[C@H]12)c1csc(N)n1; experiment: as §3; details: 81-11963; how it was run: as §2
[41] = test system: C[C@@H](O)[C@H]1C(=O)N2C(C(=O)O)=C(S[C@@H]3CN[C@H](C(=O)N(C)C)C3)[C@H](C)[C@H]12; experiment: as §3; details: 81-11963; how it was run: as §2
[42] = test system: Escherichia coli; experiment: Ratio of Kcat to Km for Escherichia coli beta-lactamase VIM-1 by spectrophotometry
[43] = test system: Escherichia coli; experiment: Activity of Escherichia coli beta-lactamase VIM-1 by spectrophotometry

## Beta-lactamase VIM-2 (Pseudomonas aeruginosa) (from UniProt Q9K2N0)
[1]
  kcat/Km: 1.6e+06 M⁻¹ s⁻¹
[2]
  kcat/Km: 2.4e+06 M⁻¹ s⁻¹
[3]
  kcat/Km: 1.2e+07 M⁻¹ s⁻¹
[4]
  kcat/Km: 72000 M⁻¹ s⁻¹
[5]
  kcat/Km: 32000 M⁻¹ s⁻¹
[6]
  kcat/Km: 22000 M⁻¹ s⁻¹
[7]
  kcat/Km: 50000 M⁻¹ s⁻¹
[8]
  kcat/Km: 1.4e+06 M⁻¹ s⁻¹
[9]
  kcat/Km: 5.8e+06 M⁻¹ s⁻¹
[10]
  kcat/Km: 900000 M⁻¹ s⁻¹
[11]
  kcat/Km: 1e+06 M⁻¹ s⁻¹
[12]
  kcat/Km: 4e+06 M⁻¹ s⁻¹
[13]
  kcat/Km: 1.4e+06 M⁻¹ s⁻¹
[14]
  kcat/Km: 4.28e+07 M⁻¹ s⁻¹
[15]
  kcat/Km: 1.2e+06 M⁻¹ s⁻¹
[16]
  kcat/Km: 400000 M⁻¹ s⁻¹
[17]
  kcat/Km: 1100 M⁻¹ s⁻¹
[18]
  kcat/Km: 2.8e+06 M⁻¹ s⁻¹
[19]
  kcat/Km: 100000 M⁻¹ s⁻¹
[20]
  kcat/Km: 2.5e+06 M⁻¹ s⁻¹
[21]
  Km: 55 µM
  kcat: 90 s⁻¹
[22]
  Km: 125 µM
  kcat: 300 s⁻¹
[23]
  Km: 11 µM
  kcat: 130 s⁻¹
[24]
  Km: 320 µM
  kcat: 23 s⁻¹
[25]
  Km: > 1000 µM
  kcat: < 0.01 s⁻¹
[26]
  Km: 875 µM
  kcat: 28 s⁻¹
[27]
  Km: 9 µM
  kcat: 0.2 s⁻¹
[28]
  Km: 72 µM
  kcat: 3.6 s⁻¹
[29]
  Km: 250 µM
  kcat: 350 s⁻¹
[30]
  Km: 12 µM
  kcat: 70 s⁻¹
[31]
  Km: 205 µM
  kcat: 185 s⁻¹
[32]
  Km: 200 µM
  kcat: 200 s⁻¹
[33]
  Km: 70 µM
  kcat: 280 s⁻¹
[34]
  Km: 90 µM
  kcat: 125 s⁻¹
[35]
  Km: 18 µM
  kcat: 770 s⁻¹
[36]
  Km: 13 µM
  kcat: 15 s⁻¹
[37]
  Km: 20 µM
  kcat: 8 s⁻¹
[38]
  Km: > 5000 µM
  kcat: 5.4 s⁻¹
[39]
  Km: 50 µM
  kcat: 140 s⁻¹
[40]
  Km: > 400 µM
  kcat: > 40 s⁻¹
[41]
  Km: 2 µM
  kcat: 5 s⁻¹

## CC1(C)S[C@@H]2[C@H](NC(=O)C(C(=O)O)c3ccccc3)C(=O)N2[C@H]1C(=O)O (some centres undefined)
[42]
  kcat/Km: 2.3e+06 M⁻¹ s⁻¹
[43]
  Km: 75 µM
  kcat: 170 s⁻¹

## C[C@@H](O)[C@H]1C(=O)N2C(C(=O)O)=C(S[C@@H]3CN[C@H](C(=O)N(C)C)C3)[C@H](C)[C@H]12
[42]
  kcat/Km: 260000 M⁻¹ s⁻¹
[43]
  Km: 50 µM
  kcat: 13 s⁻¹

## CO/N=C(\C(=O)N[C@@H]1C(=O)N2C(C(=O)O)=C(COC(N)=O)CS[C@H]12)c1ccco1
[42]
  kcat/Km: 7.7e+06 M⁻¹ s⁻¹
[43]
  Km: 42 µM
  kcat: 325 s⁻¹

## CC1(C)[C@H](C(=O)O)N2C(=O)C[C@H]2S1(=O)=O
[42]
  kcat/Km: 50000 M⁻¹ s⁻¹
[43]
  Km: 200 µM
  kcat: 10 s⁻¹
